What all share (assay type): functional, cell-based
Experiment [1] deals with MCF7. Nature of the experiment: Cytotoxicity against human MCF7 cells after 3 days by MTT assay. Conditions: MCF7, 72 h. The method in brief:
(§1)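 Cells grown in RPMI 1640 with 10% fetal calf serum were plated from suspension and held 12 h at 37 °C, 5% CO2. Test sample was then added and cells were cultured 3 days at 37 °C. MTT was added for 4 h at 37 °C, supernatant removed, formazan dissolved in DMSO, absorbance read at 570 nm. IC50 = concentration giving 50% growth inhibition versus untreated control.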

Experiment [2] relates to KB. Nature of the experiment: Cytotoxicity against human KB cells after 3 days by MTT assay. The settings on record: 72 h. The method in brief:
as §1

Experiment [3] in a line: Cytotoxicity against human CNE2 cells after 3 days by MTT assay. Conditions: CNE-2, 72 h. The gist of the method: as §1
In general terms: Formazan colour is commonly taken as a measure of viable cells.

Experiment [4] has as its system MGC-803. Nature of the experiment: Cytotoxicity against human MGC803 cells after 3 days by MTT assay. The settings on record: MGC-803, 72 h. The method in brief: as §1

Bounds are passed on as bounds.

The values below come from ChEMBL document CHEMBL1649400, “Synthesis and antitumor activity of ureas containing pyrimidinyl group” (Eur J Med Chem, 2011).

Consider `Cc1cc(C)nc(Oc2ccc(NC(=O)Nc3ccc(F)cc3)cc2)n1`, for which the IC50 is over 50 µM in experiment [1], 48.4 µM in experiment [2], 46.9 µM in experiment [3] and over 50 µM in experiment [4].

For the compound `Cc1cc(C)nc(Sc2ccc(NC(=O)Nc3ccccc3)cc2)n1`, the IC50 in experiment [1] was over 50 µM; in experiment [2], 25.7 µM; in experiment [3], 22 µM; in experiment [4], 40.1 µM.

On to `O=c1[nH]cc(F)c(=O)[nH]1` [FLUOROURACIL], for which the IC50 in experiment [1] was determined as 15.2 µM; in experiment [2] it was 11.9 µM; in experiment [3], 13.1 µM; in experiment [4], 12.6 µM.

Take `Cc1cccc(NC(=O)Nc2ccc(Oc3nc(C)cc(C)n3)cc2)c1`: the IC50 in experiment [2] is over 50 µM.

`Cc1cc(C)nc(Oc2ccc(NC(=O)Nc3ccccc3)cc2)n1`: in experiment [2], the IC50 was over 50 µM.

As for `Cc1cc(C)nc(Sc2ccc(NC(=O)Nc3ccc(Cl)cc3)cc2)n1`, the IC50 in experiment [1] was determined as 35.3 µM; in experiment [2], 10.2 µM; in experiment [3], 13.5 µM; in experiment [4] it was 26.1 µM.

With `Cc1cc(C)nc(Oc2ccc(NC(=O)Nc3ccc(Cl)cc3)cc2)n1`, the IC50 in experiment [1] was over 50 µM; in experiment [2], 25.4 µM; in experiment [3] it was 20.4 µM; in experiment [4] it was over 50 µM.

As to `COc1ccc(NC(=O)Nc2ccc(Cl)cc2Cl)cc1`, the IC50 in experiment [1], in experiment [2], in experiment [3] and in experiment [4] was over 50 µM each time.

With `COc1ccc(NC(=O)Nc2ccc(Cl)cc2)cc1`, the IC50 in experiment [1], in experiment [2] and in experiment [3] was over 50 µM in each case.

With `Cc1cc(C)nc(Oc2ccc(NC(=O)Nc3ccc(OC(F)(F)F)cc3)cc2)n1`, the IC50 in experiment [1] was over 50 µM; in experiment [2], 28.9 µM; in experiment [3] it was 30.8 µM; in experiment [4] it was over 50 µM.

As to `Cc1cc(C)nc(Sc2ccc(NC(=O)Nc3ccc(Cl)cc3Cl)cc2)n1`, the IC50 in experiment [1] was over 50 µM; in experiment [2], 15.5 µM; in experiment [3], 23.2 µM; in experiment [4], over 50 µM.

For `Cc1cccc(NC(=O)Nc2ccc(Sc3nc(C)cc(C)n3)cc2)c1`, the IC50 in experiment [1] was 37 µM; in experiment [2] it was 47.8 µM; in experiment [3], over 50 µM; in experiment [4], 25.3 µM.

With `Cc1cc(C)nc(Oc2ccc(NC(=O)Nc3ccc(Cl)cc3Cl)cc2)n1`, the IC50 in experiment [1] turned out to be 47.8 µM; in experiment [2] it was 31.8 µM; in experiment [3], 38.9 µM; in experiment [4] it was 35.4 µM.

As to `Cc1cc(C)nc(Sc2ccc(NC(=O)Nc3ccc(OC(F)(F)F)cc3)cc2)n1`, the 50% inhibitory concentration (IC50) in experiment [1] was determined as 41.7 µM; in experiment [2], 20 µM; in experiment [3], 22.8 µM; in experiment [4] it was 13.8 µM.

As for `Cc1cc(C)nc(Sc2ccc(NC(=O)Nc3ccc(F)cc3)cc2)n1`, the IC50 in experiment [1] is over 50 µM; in experiment [2] it was 32.1 µM; in experiment [3] it was 34.1 µM; in experiment [4] it was over 50 µM.

As usually defined, the IC50 is the concentration at which inhibition is half-maximal. A lower IC50 goes with higher potency.
